Experimental data reported in ChEMBL document CHEMBL5042548, “Multiparameter Optimization of Oxidative Phosphorylation Inhibitors for the Treatment of Pancreatic Cancer” (J Med Chem, 2022).
The source made the active and inactive calls. No cut-off for these calls is given here.

Assays:
[1] = test system: MIA PaCa-2; assay: Cytotoxicity against human MIA PaCa-2 cells assessed as inhibition of cell growth incubated for overnight in glucose-containing medium followed by compound addition and measured after 7 days by MTT assay; assay type: functional, cell-based; details: MIA PaCa-2, 168 h
How it was run: (§1)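 7-day MTT in glucose medium (RPMI 1640 + 10% FBS). Seeding is 200 cells/well for MIA PaCa-2 and 300 cells/well for BxPC-3, overnight at 37 °C, 5% CO2, before compound. MTT 3 mg/mL is added for 4 h, then DMSO, and absorbance is read at 570 nm. IC50 is by nonlinear regression; ≥3 independent experiments.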

[2] = test system: BXPC-3; assay: Cytotoxicity against human BXPC-3 cells assessed as inhibition of cell growth incubated for overnight in glucose-containing medium followed by compound addition and measured after 7 days by MTT assay; assay type: functional, cell-based; details: BXPC-3, 168 h; how it was run: as §1
[3] = test system: MIA PaCa-2; assay: Cytotoxicity against human MIA PaCa-2 cells assessed as inhibition of cell growth incubated for overnight in glucose-containing medium followed by compound addition and measured after 3 days by MTT assay; assay type: functional, cell-based; details: MIA PaCa-2, 72 h
How it was run: (§2)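 MIA PaCa-2 3-day MTT in glucose medium (RPMI 1640 + 10% FBS) or galactose medium (glucose-free RPMI + 10 mM galactose + 10% FBS). Galactose wells are seeded at 8000 cells/well. MTT read-out is at 570 nm after DMSO solubilization. IC50 is by nonlinear regression; ≥3 independent experiments.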

[4] = test system: MIA PaCa-2; assay: Cytotoxicity against human MIA PaCa-2 cells assessed as inhibition of cell growth incubated for overnight in galactose-containing medium followed by compound addition and measured after 3 days by MTT assay; assay type: functional, cell-based; details: MIA PaCa-2, 72 h; how it was run: as §2
[5] = Inhibition of oxidative phosphorylation in human MIA PaCa-2 cells assessed as reduction in ATP production incubated for 24 hrs in galactose-containing medium by celltiter-glo luminescence cell viability assay; assay type: functional, cell-based; details: MIA PaCa-2, 24 h
How it was run: (§3)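 MIA PaCa-2 cells are seeded at 10000 cells/well in glucose RPMI + 10% FBS or in glucose-free RPMI + 10 mM galactose + 10% FBS. Total ATP is measured by CellTiter-Glo luminescence 24 h after compound. IC50 is by nonlinear regression; ≥3 independent experiments.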

[6] = Toxicity in C57BL/6 mouse allografted with mouse Panc02 cells assessed as body weight loss at 15 mg/kg, ip administered once a day for 28 days and measured twice per week; assay type: organism-based; details: in vivo, 672 h, time 28 day
How it was run: (§4)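 Female C57BL/6 mice, 6-10 weeks old, get 5×10^6 Pan02 cells s.c. in the right flank and are randomized at ~100 mm3 (n = 5/group). Dosing is daily for 28 days. Vehicle is 10% DMSO/50% PG/40% saline, except 15 mg/kg uses 10% DMSO/60% PG/30% saline. Caliper volume (length×width²)/2 and body weight are recorded twice weekly.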

[7] = Toxicity in C57BL/6 mouse allografted with mouse Panc02 cells assessed as drug tolerability at 15 mg/kg, ip administered once a day for 28 days; assay type: organism-based; details: in vivo, 672 h, time 28 day
[8] = Inhibition of oxidative phosphorylation in human MIA PaCa-2 cells assessed as reduction in ATP production incubated for 24 hrs in glucose-containing medium by celltiter-glo luminescence cell viability assay; assay type: functional, cell-based; details: MIA PaCa-2, 24 h; how it was run: as §3
[9] = Metabolic stability in mouse liver microsomes assessed as half life at 10 uM measured up to 60 mins in presence of NADPH by LC-MS/MS analysis; assay type: ADME, Microsome; details: for half-life at 10 µM: liver microsomes; for t1/2: microsomes, 1 h, 10 µM
[10] = Metabolic stability in human liver microsomes assessed as half life at 10 uM measured up to 60 mins in presence of NADPH by LC-MS/MS analysis; assay type: ADME, Microsome; details: for half-life at 10 µM: liver microsomes; for t1/2: microsomes, 1 h, 10 µM
[11] = Toxicity in C57BL/6 mouse allografted with mouse Panc02 cells assessed as drug tolerability at 7.5 mg/kg, ip administered once a day for 28 days; assay type: organism-based; details: in vivo, 672 h, time 28 day
[12] = Toxicity in C57BL/6 mouse allografted with mouse Panc02 cells assessed as body weight loss at 7.5 mg/kg, ip administered once a day for 28 days and measured twice per week; assay type: organism-based; details: in vivo, 672 h, time 28 day; how it was run: as §4
[13] = test system: Panc02; assay: Antitumor activity against mouse Panc02 cells allografted in C57BL/6 mouse syngeneic model assessed as tumor growth inhibition at 2.5 mg/kg, ip administered once daily for 28 days and measured twice per week; assay type: functional, organism-based; details: time 28.0 day; how it was run: as §4
[14] = Toxicity in C57BL/6 mouse allografted with mouse Panc02 cells assessed as body weight loss at 2.5 mg/kg, ip administered once a day for 28 days and measured twice per week; assay type: organism-based; details: in vivo, 672 h, time 28 day; how it was run: as §4
[15] = Toxicity in C57BL/6 mouse allografted with mouse Panc02 cells assessed as drug tolerability at 2.5 mg/kg, ip administered once a day for 28 days; assay type: organism-based; details: in vivo, 672 h, time 28 day

Compound | IC50 [2] [nM] | IC50 [1] [nM] | IC50 [3] [nM] | IC50 [4] [nM] | further results
CCOC(=O)[C@@H]1CCCN(S(=O)(=O)c2ccc(S(=O)(=O)N(CC)CC)cc2)C1 | – | – | – | – | GI50 ([1]; time 7 day): 600 nM
CCN(CC)S(=O)(=O)c1ccc(S(=O)(=O)N2CCC[C@@H](C(=O)N3CCC(C(F)(F)F)CC3)C2)cc1 | 370 | 320 | > 10000 | 110 | –
CCP(=O)(CC)c1ccc(S(=O)(=O)N2CCC[C@@H](C(=O)N3CCC(F)(F)CC3)C2)cc1 | > 30000 | 21500 | – | – | –
O=C([C@@H]1CCCN(S(=O)(=O)c2ccc(S(=O)(=O)N3CC[C@H](O)C3)cc2)C1)N1CCC(F)(F)CC1 | 580 | 590 | – | – | –
CCN(CC)C(=O)c1ccc(S(=O)(=O)N2CCC[C@@H](C(=O)N3CCC(F)(F)CC3)C2)cc1 | 240 | 70 | – | – | –
FC(F)(F)c1ccc(/C=C/c2nc(COc3ccc(CCCCn4ccnn4)cc3)co2)cc1 [MUBRITINIB] | – | 51 | – | – | –
CCN(CC)S(=O)(=O)c1ccc(S(=O)(=O)N2CCC[C@@H](C(=O)NC3CCOCC3)C2)cc1 | 8570 | 3770 | > 10000 | 1350 | –
O=C([C@@H]1CCCN(S(=O)(=O)c2ccc(S(=O)(=O)C3CC3)cc2)C1)N1CCC(F)(F)CC1 | 129 | 26 | – | – | –
CCN(CC)S(=O)(=O)c1ccc(S(=O)(=O)N2CCC[C@@H](C(=O)N3CCC(C(F)F)CC3)C2)cc1 | 450 | 420 | > 10000 | 140 | –
CCN(CC)S(=O)(=O)c1ccc(S(=O)(=O)N2CCC[C@@H](C(=O)N3CCC(OC)CC3)C2)cc1 | 1420 | 140 | > 10000 | 50 | –
CCN(CC)S(=O)(=O)c1ccc(S(=O)(=O)N2CCC[C@@H](C(=O)N3CCS(=O)(=O)CC3)C2)cc1 | 4430 | 900 | > 10000 | 220 | –
CCN(CC)S(=O)(=O)c1ccc(S(=O)(=O)N2CCC[C@@H](C(=O)N[C@H]3CC[C@@H](OC)CC3)C2)cc1 | 2150 | 960 | > 10000 | 590 | –
O=C([C@@H]1CCCN(S(=O)(=O)c2ccc(S(=O)(=O)C3COC3)cc2)C1)N1CCC(F)(F)CC1 | 361 | 110 | – | – | –
O=C([C@@H]1CCCN(S(=O)(=O)c2ccc(S(=O)(=O)N3CC[C@@H](O)C3)cc2)C1)N1CCC(F)(F)CC1 | 330 | 210 | > 3000 | 135 | IC50 [5]: 123 nM; Activity [6]: Non-Toxic; Activity [7]: Non-Toxic; IC50 [8]: > 3000 nM; half-life at 10 µM [9]: 26.2 min; half-life at 10 µM [10]: 31 min
CCN(CC)S(=O)(=O)c1ccc(S(=O)(=O)N2CCC[C@@H](C(=O)N3CCC(COC)CC3)C2)cc1 | 1360 | 250 | > 10000 | 50 | –
CC(C)CS(=O)(=O)c1ccc(S(=O)(=O)N2CCC[C@@H](C(=O)N3CCC(F)(F)CC3)C2)cc1 | 311 | 80 | – | – | –
CP(C)(=O)c1ccc(S(=O)(=O)N2CCC[C@@H](C(=O)N3CCC(F)(F)CC3)C2)cc1 | > 30000 | > 30000 | – | – | –
CCC(CC)S(=O)(=O)c1ccc(S(=O)(=O)N2CCC[C@@H](C(=O)N3CCC(F)(F)CC3)C2)cc1 | 40 | 13 | – | – | t1/2 [9]: 8.7 min; t1/2 [10]: 17.1 min
CCN(CC)S(=O)(=O)c1ccc(S(=O)(=O)N2CCC[C@@H](C(=O)N[C@H]3CC[C@H](OC)CC3)C2)cc1 | 2000 | 1350 | > 10000 | 2290 | –
CCN(CC)S(=O)(=O)c1ccc(S(=O)(=O)N2CCC[C@@H](C(=O)N3CCC(F)(F)CC3)C2)cc1 | 120 | 16 | > 10000 | 19 | IC50 [5]: 21.3 nM; IC50 [8]: > 3000 nM; t1/2 [9]: 2.6 min; half-life at 10 µM [10]: 2.74 min
CCN(CC)S(=O)(=O)c1ccc(S(=O)(=O)N2CCC[C@@H](C(=O)N3CC[C@@H](OC)C3)C2)cc1 | 11500 | 3910 | > 10000 | 1070 | –
CN(C)S(=O)(=O)c1ccc(S(=O)(=O)N2CCC[C@@H](C(=O)N3CCC(F)(F)CC3)C2)cc1 | 560 | – | > 3000 | 72.4 | IC50 [5]: 78.9 nM; Activity [11]: Non-Toxic; IC50 [8]: > 3000 nM; half-life at 10 µM [9]: 32 min; Activity [12]: Non-Toxic; half-life at 10 µM [10]: > 60 min
CC(C)NS(=O)(=O)c1ccc(S(=O)(=O)N2CCC[C@@H](C(=O)N3CCC(F)(F)CC3)C2)cc1 | 470 | 350 | – | – | t1/2 [9]: 23.1 min; t1/2 [10]: 19.7 min
CCN(CC)S(=O)(=O)c1ccc(S(=O)(=O)N2CCC[C@@H](C(=O)N3CCOCC3)C2)cc1 | 790 | 350 | > 10000 | 160 | –
CCN(CC)S(=O)(=O)c1ccc(S(=O)(=O)N2CCC[C@@H](C(=O)N[C@H]3CCOC3)C2)cc1 | 5270 | 1670 | > 10000 | 290 | –
CCN(CC)S(=O)(=O)c1ccc(S(=O)(=O)N2CCC[C@@H](C(=O)N3CCC(O)CC3)C2)cc1 | 4710 | 870 | > 10000 | 230 | –
CCN(CC)S(=O)(=O)c1ccc(S(=O)(=O)N2CCC[C@@H](C(=O)N[C@@H]3CCOC3)C2)cc1 | 2270 | 750 | > 10000 | 100 | –
O=C([C@@H]1CCCN(S(=O)(=O)c2ccc(S(=O)(=O)C3CCC3)cc2)C1)N1CCC(F)(F)CC1 | 78 | 9 | > 3000 | 12.6 | IC50 [5]: 15.8 nM; Activity [13]: Active; Activity [14]: Non-Toxic; IC50 [8]: > 3000 nM; half-life at 10 µM [9]: 44 min; half-life at 10 µM [10]: > 60 min; Activity [15]: Non-Toxic
CCN(CC)S(=O)(=O)c1ccc(S(=O)(=O)N2CCC[C@@H](C(=O)N3CC[C@H](OC)C3)C2)cc1 | 6750 | 2460 | > 10000 | 460 | –
